Measurements from different studies.
Protocols differ between the studies behind these lines.
Target: Serine/threonine-protein kinase LATS1 (LATS1, Homo sapiens, UniProt O95835)
Residues used in one study (O95835 1-1130): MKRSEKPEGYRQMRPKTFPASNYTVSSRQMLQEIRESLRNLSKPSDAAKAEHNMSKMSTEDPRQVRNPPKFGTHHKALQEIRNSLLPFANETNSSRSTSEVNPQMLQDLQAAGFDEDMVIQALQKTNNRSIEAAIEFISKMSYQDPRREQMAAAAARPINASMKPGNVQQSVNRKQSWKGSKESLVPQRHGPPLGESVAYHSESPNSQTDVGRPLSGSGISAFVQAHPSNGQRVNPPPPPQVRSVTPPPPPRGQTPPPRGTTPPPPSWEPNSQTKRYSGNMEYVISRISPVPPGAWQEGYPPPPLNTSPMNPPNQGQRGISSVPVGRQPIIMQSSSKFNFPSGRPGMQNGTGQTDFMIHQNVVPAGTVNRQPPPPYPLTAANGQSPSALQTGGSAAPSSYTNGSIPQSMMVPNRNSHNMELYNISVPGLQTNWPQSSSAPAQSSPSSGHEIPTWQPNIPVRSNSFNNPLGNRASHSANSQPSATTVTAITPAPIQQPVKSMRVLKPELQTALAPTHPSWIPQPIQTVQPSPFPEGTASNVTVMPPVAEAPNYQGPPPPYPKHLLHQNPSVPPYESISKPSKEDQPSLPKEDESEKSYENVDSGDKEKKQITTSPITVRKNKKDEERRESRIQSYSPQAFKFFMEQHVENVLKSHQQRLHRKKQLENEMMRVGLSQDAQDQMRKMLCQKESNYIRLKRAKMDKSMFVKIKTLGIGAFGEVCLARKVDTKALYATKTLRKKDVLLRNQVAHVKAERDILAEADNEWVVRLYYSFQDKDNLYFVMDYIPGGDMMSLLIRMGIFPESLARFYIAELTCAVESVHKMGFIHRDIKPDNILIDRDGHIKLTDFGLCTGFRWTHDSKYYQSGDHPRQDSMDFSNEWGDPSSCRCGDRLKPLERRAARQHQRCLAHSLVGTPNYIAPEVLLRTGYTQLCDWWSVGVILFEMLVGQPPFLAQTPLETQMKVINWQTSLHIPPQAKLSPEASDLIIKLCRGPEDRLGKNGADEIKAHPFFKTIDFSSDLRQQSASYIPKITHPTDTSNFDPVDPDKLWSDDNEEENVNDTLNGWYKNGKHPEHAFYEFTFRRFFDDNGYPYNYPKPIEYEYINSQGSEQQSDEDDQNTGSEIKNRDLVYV

SMILES	test	conditions	remaining binding
CCOCCn1cc(C(=O)Nc2ccc(-n3nc(-c4cccnc4)cc3C(F)(F)F)cn2)ccc1=O	cell-free assay, competition with immobilised ligand	1 µM	69%
O=C(c1ccc(Nc2ncc(Cl)c(-c3cc4ccccc4s3)n2)cc1)N1CCC(N2CCCC2)CC1	binding, competition with immobilised ligand	1 µM	60%
Cc1nc(Cc2cccc(C(F)(F)F)c2)sc1-c1ccc(C(N)=O)nc1	cell-free assay, competition with immobilised ligand	1 µM	100%
C=CC(=O)N1CCC(C(=O)NCC(=O)N2CCN(c3nc(-c4cnc(N)nc4C(F)F)nc(N4CCOCC4)n3)CC2)CC1	binding, competition with immobilised ligand	1 µM	100%
COc1cc(-c2cn(C3CCc4c(F)cccc4N(CC(F)(F)F)C3=O)nn2)ccc1-n1cnc(C)c1 (stereo not drawn)	cell-free assay, competition with immobilised ligand	1 µM	93%
Cc1cnn2ncc(-c3ccnc(N(C)C)n3)c2c1	binding	1 µM	48%
CN(C)c1ncnc(-c2ccc3nc(Nc4cc(CN5CCN(C(=O)CC(F)(F)F)CC5)ccn4)[nH]c3c2)c1Cl	cell-free assay, competition with immobilised ligand	1 µM	95%
CN(C)c1nccc(-c2cnc3ncccn23)n1	binding	1 µM	100%
O=C(O)c1cc(-c2ccc(C3CCNCC3)cc2)c2ccc(-c3ccc(C(F)(F)F)cc3)cc2c1	cell-free assay, competition with immobilised ligand	1 µM	88%
O=C(c1ccc(Nc2nccc(-c3cc4ccccc4s3)n2)cc1)N1CCC(N2CCCC2)CC1	binding, competition with immobilised ligand	1 µM	93%
COc1ccnn2ncc(-c3ccnc(N(C)C)n3)c12	binding	1 µM	100%
O=C(NCC1CCOCC1)c1n[nH]cc1NC(=O)c1c(F)cccc1F	binding, competition with immobilised ligand	1 µM	100%
N[C@@H]1CCN(c2nccc(-c3cnn4ncccc34)n2)C1	binding	1 µM	100%
COc1cnc(Nc2cccc(S(N)(=O)=O)c2)nc1N1CCN(c2ccccc2)CC1	binding, competition with immobilised ligand	1 µM	100%
C[C@@H](c1ccc(-n2cnc3c(N)ncnc32)cc1)N1CCc2nn(C)c(Cc3ccccc3)c2C1=O	binding, competition with immobilised ligand	0.1 µM	100%
CCN1CCN(Cc2ccc(C(=O)Nc3ccc(C)c(Oc4ccc5c(c4)CC(=O)N5)c3)cc2C(F)(F)F)CC1	binding, competition with immobilised ligand	1 µM	94%
NS(=O)(=O)c1cc(NC(=O)Cc2ccccc2)ccc1Oc1cccc(Cl)c1	cell-free assay, competition with immobilised ligand	1 µM	79%
c1cnn2ncc(-c3ccnc(N4CCC45COC5)n3)c2c1	binding	1 µM	88%
c1cncc(-c2cccc(Nc3nccc(NC4CCCCC4)n3)c2)c1	binding, competition with immobilised ligand	10 µM	19%
C[C@@H]1CCN(c2nccc(-c3cnn4ncccc34)n2)C1	binding	1 µM	100%
Nc1ncc2c(n1)-c1c([nH]c3ccc(C#CC4CC4)cc13)CCCC2	binding, competition with immobilised ligand	1 µM	92%
